Measured values from ChEMBL document CHEMBL1154840, “New pyrazoles incorporating pyrazolylpyrazole moiety: synthesis, anti-HCV and antitumor activity” (Eur J Med Chem, 2010).
≈ marks a conversion by molar mass, not a printed value. Calls of active or inactive are those of the source. The rule behind the calls is not given here.

Experiments:
[1] = system: Radical scavenging activity; test: Antioxidant activity against DPPH radical scavenging activity after 30 mins by ELISA; format: functional; set-up: concentration or dose not given beside the values
Procedure, shortened: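 DPPH radical scavenging. Compounds were dissolved in DMSO and serially diluted, 0.0–100 μM/ml. 10 µl was added to 90 µl of 100 µM DPPH in methanol and incubated 30 min at 37 °C in the dark. Decrease in absorbance was read at 515 nm. % reduction = [(A_B − A_A)/A_B] × 100, against a DMSO/DPPH blank. Triplicate.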

Mus musculus [2] = test: Toxicity in mouse Colon 38 cells xenografted C57BL/6 mouse assessed as body weight change at 3 mg/kg, iv administered as a single dose; format: organism-based, MC-38; set-up: dose 3 mg/kg, route intravenous; settings: in vivo
Procedure, shortened: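 Female C57BL/6 mice, 6 weeks old, had about 30 mg of Colon 38 tumour tissue implanted s.c. in the flank. When tumours reached about 300 mm³ on day 1, mice were randomised into control and treatment groups (n = 5 each). Compound in 5% glucose was given once on day 1 by tail-vein i.v. injection; controls received 5% glucose. Body weight was tracked over subsequent days.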

[3] = Antioxidant activity against peroxynitrite-induced tyrosine nitration after 15 mins by HPLC; format: functional
Procedure, shortened: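 Tyrosine (100 μM) was reacted with equimolar peroxynitrite and increasing compound concentrations (0–300 μM) in 100 mM phosphate buffer pH 7.4 at 37 °C for 15 min. 3-Nitrotyrosine formation was measured by reverse-phase C18 HPLC using a methanol/water/HCl and acetonitrile/water/HCl mobile phase. IC50 reported.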

[4] = target: DNA topoisomerase 2-alpha (Mus musculus) (UniProt Q01320); test: Inhibition of mouse DNA topoisomerase 2 assessed as relaxation of supercoiled pBR322 plasmid DNA after 1 hr by electrophoresis relative to etoposide
Procedure, shortened: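 Topoisomerase II was purified from P388 cells. 0.125 μg supercoiled pBR-322 DNA was incubated with 1 unit of enzyme at 30 °C for 1 h in 50 mM Tris–HCl pH 8.0, 100 mM KCl, 10 mM MgCl2, 0.5 mM DTT, 1 mM ATP and 30 μg/ml BSA. Products were resolved on 0.7% agarose in TBE and stained with ethidium bromide.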

MC-38 [5] = test: Growth inhibition of mouse Colon 38 cells after 72 hrs by sulforhodamine B assay relative to etoposide; format: functional
Procedure, shortened: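 Exponentially growing cells were seeded on day 0. Graded drug concentrations were added on day 1, followed by 72 h at 37 °C. Cell number was estimated by SRB assay, with a separate day-1 count. GI50 is the concentration giving a 50% reduction in net protein increase versus control.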

Hepacivirus hominis = test: Inhibition of HCV […] by quantitative RT-PCR
Procedure, shortened: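 HCV replicon cells, 1×10^4 per well, were plated and the next day exposed to serially diluted compounds in DMEM with 2% FBS and 0.5% DMSO at 37 °C. Total RNA was extracted and HCV RNA copy number was measured by quantitative RT-PCR. Five replicates per point; MIC reported.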

Mus musculus [6] = test: Toxicity in mouse Colon 38 cells xenografted C57BL/6 mouse assessed as mortality at 3 mg/kg, iv administered as a single dose; format: organism-based, MC-38; set-up: dose 3 mg/kg, route intravenous; settings: in vivo
MC-38 [7] = test: Antitumor activity against mouse Colon 38 cells xenografted in C57BL/6 mouse assessed as tumor volume at 3 mg/kg, iv administered as a single dose; format: functional, organism-based; set-up: dose 3 mg/kg
Procedure, shortened: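 Female C57BL/6 mice, 6 weeks old, were inoculated s.c. in the flank with about 30 mg Colon 38 tumor tissue. When tumors reached approximately 300 mm³ (day 1), mice were randomized, n = 5 per group. Compound in 5% glucose was given as a single i.v. tail-vein dose on day 1; controls received 5% glucose. Tumor volume = ([…])/2; body weight also recorded.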

[8] = system: Measles virus (SSPE virus); test: Antiviral activity against measles virus infected in hamster brain assessed as inhibition of subacute sclerosing panencephalitis dosed intracranially by HPLC

Sequence of DNA topoisomerase 2-alpha (Mus musculus) (Q01320 whole entry): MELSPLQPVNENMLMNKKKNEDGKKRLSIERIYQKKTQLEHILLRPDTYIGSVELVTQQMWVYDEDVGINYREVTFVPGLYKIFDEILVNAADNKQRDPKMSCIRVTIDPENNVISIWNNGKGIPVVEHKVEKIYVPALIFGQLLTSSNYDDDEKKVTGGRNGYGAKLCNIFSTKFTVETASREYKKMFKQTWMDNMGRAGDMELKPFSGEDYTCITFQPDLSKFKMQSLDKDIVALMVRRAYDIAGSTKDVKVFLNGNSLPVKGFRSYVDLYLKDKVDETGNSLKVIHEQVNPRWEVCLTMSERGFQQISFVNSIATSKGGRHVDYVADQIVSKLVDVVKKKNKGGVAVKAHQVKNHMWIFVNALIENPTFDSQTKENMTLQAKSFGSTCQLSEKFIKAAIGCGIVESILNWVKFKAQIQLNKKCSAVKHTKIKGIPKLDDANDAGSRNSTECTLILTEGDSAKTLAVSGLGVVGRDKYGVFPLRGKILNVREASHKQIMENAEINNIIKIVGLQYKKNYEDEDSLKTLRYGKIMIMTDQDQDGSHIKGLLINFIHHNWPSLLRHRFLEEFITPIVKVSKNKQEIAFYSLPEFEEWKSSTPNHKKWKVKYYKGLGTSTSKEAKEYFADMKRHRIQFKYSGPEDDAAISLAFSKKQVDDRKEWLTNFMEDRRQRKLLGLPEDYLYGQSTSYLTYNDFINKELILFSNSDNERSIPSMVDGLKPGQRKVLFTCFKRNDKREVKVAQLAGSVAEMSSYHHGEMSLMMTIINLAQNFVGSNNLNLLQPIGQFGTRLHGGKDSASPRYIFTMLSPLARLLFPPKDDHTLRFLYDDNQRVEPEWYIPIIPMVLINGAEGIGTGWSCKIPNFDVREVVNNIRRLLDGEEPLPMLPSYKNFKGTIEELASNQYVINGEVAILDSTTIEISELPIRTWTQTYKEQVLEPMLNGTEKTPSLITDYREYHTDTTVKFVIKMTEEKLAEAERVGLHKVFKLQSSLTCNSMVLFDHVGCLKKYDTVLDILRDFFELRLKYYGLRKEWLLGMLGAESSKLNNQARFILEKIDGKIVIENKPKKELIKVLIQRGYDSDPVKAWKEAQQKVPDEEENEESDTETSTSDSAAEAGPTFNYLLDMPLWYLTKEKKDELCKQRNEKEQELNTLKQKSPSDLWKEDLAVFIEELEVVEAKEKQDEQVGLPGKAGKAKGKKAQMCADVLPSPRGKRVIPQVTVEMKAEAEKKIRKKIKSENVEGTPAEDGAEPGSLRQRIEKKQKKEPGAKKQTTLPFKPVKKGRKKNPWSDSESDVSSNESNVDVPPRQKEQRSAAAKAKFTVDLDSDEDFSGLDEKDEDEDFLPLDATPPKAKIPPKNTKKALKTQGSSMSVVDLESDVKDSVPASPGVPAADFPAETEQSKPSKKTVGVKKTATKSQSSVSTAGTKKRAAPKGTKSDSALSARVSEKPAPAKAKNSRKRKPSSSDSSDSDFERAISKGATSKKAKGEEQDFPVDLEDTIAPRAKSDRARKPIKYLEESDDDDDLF

| Compound | Activity [1] [%] | Activity (Mus musculus [2]) | IC50 [3] [µM] | Ratio [4] | RatioGI50 (MC-38 [5]) | MIC (Hepacivirus hominis) [µg/mL] | Activity (Mus musculus [6]) | Activity (MC-38 [7]) | MIC [8] [µg/mL] |
| --- | --- | --- | --- | --- | --- | --- | --- | --- | --- |
| CC(=O)c1nn(-c2ccccc2)cc1C(=O)c1ccccc1 | 95.2 | Non-toxic | 39.5 | 168 | 168.5 | 0.162 (≈ 0.558 µM) | Non-toxic | Active | 3.62 (≈ 12.5 µM) |
| CN(C)/C=C/C(=O)c1nn(-c2ccccc2)cc1C(=O)c1ccccc1 | 94.5 | Non-toxic | 44 | 136 | 136.4 | 0.32 (≈ 0.926 µM) | Non-toxic | Active | 4 (≈ 11.6 µM) |
| CC(=O)c1nn(-c2ccccc2)cc1C(=O)c1nn(-c2ccc(C)cc2)cc1C(=O)c1ccccc1 | 94 | Non-toxic | 44.1 | 38.4 | 38.46 | 0.322 (≈ 0.679 µM) | Non-toxic | Active | 4.12 (≈ 8.68 µM) |
| CC(=O)c1nn(-c2ccccc2)cc1C(=O)c1nn(-c2ccc(Cl)cc2)cc1C(=O)c1ccccc1 | 97.7 | Non-toxic | 32.2 | 261 | 260.9 | 0.147 (≈ 0.297 µM) | Non-toxic | Active | 3.11 (≈ 6.29 µM) |
| CC(=O)c1nn(-c2ccccc2)cc1C(=O)c1nn(-c2ccc([N+](=O)[O-])cc2)cc1C(=O)c1ccccc1 | 96 | Non-toxic | 36.6 | 195 | 194.8 | 0.155 (≈ 0.307 µM) | Non-toxic | Active | 3.22 (≈ 6.36 µM) |
| Cc1ccc(-n2cc(C(=O)c3ccccc3)c(C(=O)/C=C/N(C)C)n2)cc1 | 96.6 | Non-toxic | 34.2 | 260 | 260.4 | 0.15 (≈ 0.417 µM) | Non-toxic | Active | 3.18 (≈ 8.84 µM) |
| CC(=O)c1nn(-c2ccccc2)cc1C(=O)c1nn(-c2ccccc2)cc1C(=O)c1nn(-c2ccccc2)cc1C(=O)c1ccccc1 | 95 | Non-toxic | 42.1 | 151 | 150.8 | 0.171 (≈ 0.271 µM) | Non-toxic | Active | 3.71 (≈ 5.89 µM) |
| CC(=O)c1nn(-c2ccccc2)cc1C(=O)c1nn(-c2ccccc2)cc1C(=O)c1nn(-c2ccc(Cl)cc2)cc1C(=O)c1ccccc1 | 96.1 | Non-toxic | 35.1 | 196 | 196.1 | 0.151 (≈ 0.227 µM) | Non-toxic | Active | 3.2 (≈ 4.81 µM) |
| CN(C)/C=C/C(=O)c1nn(-c2ccccc2)cc1C(=O)c1nn(-c2ccc(Cl)cc2)cc1C(=O)c1ccccc1 | 93 | Non-toxic | 44.6 | 37.9 | 37.97 | 0.323 (≈ 0.587 µM) | Non-toxic | Active | 4.15 (≈ 7.55 µM) |
| Cc1ccc(-n2cc(C(=O)c3ccccc3)c(C(=O)c3cn(-c4ccccc4)nc3C(=O)/C=C/N(C)C)n2)cc1 | 94.9 | Non-toxic | 42.2 | 150 | 150 | 0.181 (≈ 0.342 µM) | Non-toxic | Active | 3.82 (≈ 7.21 µM) |
| CC(=O)c1nn(-c2ccccc2)cc1C(=O)c1nn(-c2ccccc2)cc1C(=O)c1nn(-c2ccc(C)cc2)cc1C(=O)c1ccccc1 | 96.9 | Non-toxic | 34 | 261 | 260.6 | 0.149 (≈ 0.231 µM) | Non-toxic | Active | 3.12 (≈ 4.84 µM) |
| Cc1c(C)c2c(c(C)c1O)CCC(C)(C(=O)O)O2 (centres undefined) [TROLOX] |  |  | 58.4 |  |  |  |  |  |  |
| CN(C)/C=C/C(=O)c1nn(-c2ccccc2)cc1C(=O)c1nn(-c2ccccc2)cc1C(=O)c1ccccc1 | 94.7 | Non-toxic | 44 | 143 | 142.9 | 0.291 (≈ 0.564 µM) | Non-toxic | Active | 3.99 (≈ 7.74 µM) |
| O=C1O[C@H]([C@@H](O)CO)C(O)=C1O | 79 |  |  |  |  |  |  |  |  |
| CC(=O)c1nn(-c2ccc(C)cc2)cc1C(=O)c1ccccc1 | 95.8 | Non-toxic | 37.8 | 189 | 188.7 | 0.159 (≈ 0.522 µM) | Non-toxic | Active | 3.42 (≈ 11.3 µM) |
| CC(=O)c1nn(-c2ccc(Cl)cc2)cc1C(=O)c1ccccc1 | 95.5 |  | 38.1 | 178 | 178.6 | 0.161 (≈ 0.496 µM) |  |  | 3.52 (≈ 10.8 µM) |
| CC(=O)c1nn(-c2ccc([N+](=O)[O-])cc2)cc1C(=O)c1ccccc1 | 98.2 | Non-toxic | 31.5 | 261 | 260.9 | 0.144 (≈ 0.429 µM) | Non-toxic | Active | 3.09 (≈ 9.21 µM) |
